Experimental data: ChEMBL document CHEMBL1127729, “Synthesis and pharmacological evaluation of phenylacetamides as sodium-channel blockers” (J Med Chem, 1994)

Species: Rattus norvegicus
Assay: In vitro inhibition of hypoxic-mediated cell injury in Dawley fetal rat brain
`CC1CCCC(C)N1CCCNC(=O)C(c1ccccc1)c1ccccc1` (centres undefined) gave an IC50 of 89 µM. Work on `CC1CCCC(C)N1CCCNC(=O)C1(c2ccccc2)CCCCC1` (centres undefined) yielded an IC50 of 61 µM. `CC1CCCC(C)N1CCCNC(=O)C1c2ccccc2-c2ccccc21` (centres undefined) showed an IC50 of 51 µM. `CC1CCCC(C)N1CCCNC(=O)C(c1ccccc1Cl)c1ccccc1Cl` (centres undefined) gave an IC50 of 4.8 µM. `CC1CCCC(C)N1CCCNC(=O)Cc1ccccc1` (centres undefined) gave an IC50 greater than 100 µM. Molecule `CC1CCCC(C)N1CCCNC(=O)N(c1ccccc1)c1ccccc1` (centres undefined) has an IC50 greater than 100 µM.

These molecules were tested against Sodium channel protein type 2 subunit alpha (Rattus norvegicus, UniProt P04775) (assay: Inhibition of veratridine-induced Na+ influx in chinese hamster ovary cells expressing alpha subunit of rat brain type voltage-gated sodium channel type 2).
Chain of Sodium channel protein type 2 subunit alpha (P04775 whole entry): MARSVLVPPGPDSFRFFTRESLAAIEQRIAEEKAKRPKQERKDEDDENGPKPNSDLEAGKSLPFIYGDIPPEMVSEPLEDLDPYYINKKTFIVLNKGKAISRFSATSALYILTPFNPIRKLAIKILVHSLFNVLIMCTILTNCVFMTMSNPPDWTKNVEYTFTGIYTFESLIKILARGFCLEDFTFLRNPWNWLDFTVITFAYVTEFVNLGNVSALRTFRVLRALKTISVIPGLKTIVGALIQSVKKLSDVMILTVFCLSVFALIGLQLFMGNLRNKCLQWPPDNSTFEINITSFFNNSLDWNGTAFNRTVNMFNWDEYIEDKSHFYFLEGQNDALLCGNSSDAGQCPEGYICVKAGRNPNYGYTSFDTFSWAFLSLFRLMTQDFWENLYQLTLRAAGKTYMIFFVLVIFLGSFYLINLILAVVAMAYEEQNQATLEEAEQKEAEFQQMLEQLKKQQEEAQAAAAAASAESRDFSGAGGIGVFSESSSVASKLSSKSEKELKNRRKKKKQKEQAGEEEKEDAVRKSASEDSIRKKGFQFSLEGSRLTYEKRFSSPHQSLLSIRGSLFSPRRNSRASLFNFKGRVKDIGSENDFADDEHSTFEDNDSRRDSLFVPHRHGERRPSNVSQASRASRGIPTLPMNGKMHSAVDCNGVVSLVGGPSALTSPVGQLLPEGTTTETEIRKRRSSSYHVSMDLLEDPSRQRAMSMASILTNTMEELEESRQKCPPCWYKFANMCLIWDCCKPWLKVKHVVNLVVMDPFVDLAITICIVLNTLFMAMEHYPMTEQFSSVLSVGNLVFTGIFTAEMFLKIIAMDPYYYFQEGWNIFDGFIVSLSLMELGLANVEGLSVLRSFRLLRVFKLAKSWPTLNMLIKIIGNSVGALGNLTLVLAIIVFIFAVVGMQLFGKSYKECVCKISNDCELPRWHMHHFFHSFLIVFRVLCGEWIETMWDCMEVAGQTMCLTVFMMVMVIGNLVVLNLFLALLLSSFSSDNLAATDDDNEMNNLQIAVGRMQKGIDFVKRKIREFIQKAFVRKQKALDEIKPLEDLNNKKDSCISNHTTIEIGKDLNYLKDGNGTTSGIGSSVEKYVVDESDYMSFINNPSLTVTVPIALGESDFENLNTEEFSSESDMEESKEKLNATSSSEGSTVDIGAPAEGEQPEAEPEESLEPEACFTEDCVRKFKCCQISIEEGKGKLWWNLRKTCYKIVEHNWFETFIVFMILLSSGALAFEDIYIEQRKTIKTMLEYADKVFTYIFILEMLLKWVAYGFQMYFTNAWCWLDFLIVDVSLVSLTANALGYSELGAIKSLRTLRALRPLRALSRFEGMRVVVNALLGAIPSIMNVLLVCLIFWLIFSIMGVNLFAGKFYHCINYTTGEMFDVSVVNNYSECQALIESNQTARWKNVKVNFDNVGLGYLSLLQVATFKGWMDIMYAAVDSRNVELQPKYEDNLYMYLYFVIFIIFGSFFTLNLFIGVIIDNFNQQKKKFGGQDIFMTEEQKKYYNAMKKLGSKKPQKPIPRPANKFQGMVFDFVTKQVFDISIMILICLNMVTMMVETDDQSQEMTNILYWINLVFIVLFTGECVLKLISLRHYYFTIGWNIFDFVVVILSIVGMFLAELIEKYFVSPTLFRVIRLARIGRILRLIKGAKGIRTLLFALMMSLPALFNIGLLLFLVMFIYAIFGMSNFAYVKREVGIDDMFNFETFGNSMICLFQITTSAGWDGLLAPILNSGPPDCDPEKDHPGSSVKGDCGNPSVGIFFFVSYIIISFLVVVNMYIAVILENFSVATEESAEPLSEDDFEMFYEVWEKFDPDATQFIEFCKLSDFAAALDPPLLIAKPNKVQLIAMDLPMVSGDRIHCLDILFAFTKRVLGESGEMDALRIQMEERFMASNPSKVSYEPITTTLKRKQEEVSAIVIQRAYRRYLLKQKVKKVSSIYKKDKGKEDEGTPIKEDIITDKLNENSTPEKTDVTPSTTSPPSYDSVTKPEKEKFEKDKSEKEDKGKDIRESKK
Assay type: functional
Method in brief: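 CNaIIA-1 cells (CHO-K1 transfected with rat brain IIA α subunit cDNA) in choline-based KRH buffer, pH 7.4. Compound at 0.01–100 μM final, added with 30 μM veratridine plus α-scorpion venom, 11 min at 37 °C. Cell-retained radioactivity counted after Triton lysis; IC50 determined.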
For `CC1CCCC(C)N1CCCNC(=O)C(c1ccccc1)c1ccccc1` (centres undefined), the IC50 was 2.7 µM. For `CC1CCCC(C)N1CCCN1C(=O)CC(c2ccccc2)(c2ccccc2)C1=O` (centres undefined), the IC50 was 3.6 µM. `CC1CCCC(C)N1CCCNC(=O)C(c1ccc(Cl)cc1)c1ccc(Cl)cc1` (centres undefined) showed an IC50 of 4.5 µM. `COc1ccc(C(C(=O)NCCCN2C(C)CCCC2C)c2ccc(OC)c3ccccc23)c2ccccc12` (centres undefined) gave an IC50 of 13 µM. `CC1CCCC(C)N1CCCNC(=O)C1(c2ccccc2)CCCCC1` (centres undefined) gave an IC50 of 4.3 µM. With `CC1CCCC(C)N1CCCNC(=O)C1c2ccccc2-c2ccccc21` (centres undefined) the IC50 was 29 µM. `CC1CCCC(C)N1CCCNC(=O)C(c1ccccc1Cl)c1ccccc1Cl` (centres undefined) gave an IC50 of 3.5 µM. For `CC1CCCC(C)N1CCCNC(=O)C(c1ccc(F)cc1)c1ccc(F)cc1` (centres undefined), the IC50 was 5.8 µM. Work on `CC1CCCC(C)N1CCCNC(=O)Cc1ccccc1` (centres undefined) yielded an IC50 greater than 100 µM. `COc1ccc(C(C(=O)NCCCN2C(C)CCCC2C)c2ccc(OC)cc2)cc1` (centres undefined) was tested, and the IC50 was 3.1 µM. Molecule `CC1CCCC(C)N1CCCNC(=O)Cc1cccc2ccccc12` (centres undefined) has an IC50 greater than 100 µM. Work on `CC1CCCC(C)N1CCCNC(=O)C1c2ccccc2Oc2ccccc21` (centres undefined) yielded an IC50 of 13 µM. Molecule `Cc1cccc(C)c1NC(=O)CN1CCN(CCCC(c2ccc(F)cc2)c2ccc(F)cc2)CC1` [LIDOFLAZINE] has an IC50 of 2.4 µM.

Species: Rattus norvegicus
Assay: In vitro inhibition of veratridine induced LDH release in rat embryos
Assay type: functional
Method in brief: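 Rat embryo cortical neuron cultures, 17–18 days old, given compound together with 100 μM veratridine in HEPES saline (pH 7.4) for 10 min. Medium was then replaced by serum-free medium. LDH in medium taken 1 day later, read kinetically as A340 decline of NADH after pyruvate addition at 37 °C.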
With `CC1CCCC(C)N1CCCNC(=O)C(c1ccccc1)c1ccccc1` (centres undefined) the IC50 was 5 µM. With `CC1CCCC(C)N1CCCNC(=O)C1(c2ccccc2)CCCCC1` (centres undefined) the IC50 was 12 µM. Molecule `CC1CCCC(C)N1CCCNC(=O)C1c2ccccc2-c2ccccc21` (centres undefined) has an IC50 greater than 30 µM. Work on `CC1CCCC(C)N1CCCNC(=O)C(c1ccccc1Cl)c1ccccc1Cl` (centres undefined) yielded an IC50 of 6 µM. Work on `CC1CCCC(C)N1CCCNC(=O)Cc1ccccc1` (centres undefined) yielded an IC50 greater than 30 µM. `CC1CCCC(C)N1CCCNC(=O)N(c1ccccc1)c1ccccc1` (centres undefined) gave an IC50 greater than 30 µM. `Fc1ccc(C(c2ccc(F)cc2)N2CCN(C/C=C/c3ccccc3)CC2)cc1` [FLUNARIZINE] gave an IC50 of 2 µM.

The molecules below were run against Sodium channel alpha subunits; brain (Types I, II, III) (Rattus norvegicus, UniProt P04775+P04774+P08104) (assay: Inhibition of [3H]- batrachotoxin binding to sodium channel in rat neocortical membrane).
Assay type: cell membranes
For `CC1CCCC(C)N1CCCNC(=O)C(c1ccccc1)c1ccccc1` (centres undefined), the Ki was 0.26 µM. With `CC1CCCC(C)N1CCCN1C(=O)CC(c2ccccc2)(c2ccccc2)C1=O` (centres undefined) the Ki was 1 µM. Work on `CC1CCCC(C)N1CCCNC(=O)C(c1ccc(Cl)cc1)c1ccc(Cl)cc1` (centres undefined) yielded a Ki of 0.11 µM. For `COc1ccc(C(C(=O)NCCCN2C(C)CCCC2C)c2ccc(OC)c3ccccc23)c2ccccc12` (centres undefined), the Ki was 0.24 µM. `CC1CCCC(C)N1CCCNC(=O)C1(c2ccccc2)CCCCC1` (centres undefined) showed a Ki of 0.38 µM. For `CC1CCCC(C)N1CCCNC(=O)C1c2ccccc2-c2ccccc21` (centres undefined), the Ki was 2.3 µM. `CC1CCCC(C)N1CCCNC(=O)C(c1ccccc1Cl)c1ccccc1Cl` (centres undefined) showed a Ki of 0.073 µM. Molecule `CC1CCCC(C)N1CCCNC(=O)C(c1ccc(F)cc1)c1ccc(F)cc1` (centres undefined) has a Ki of 0.13 µM. With `CC1CCCC(C)N1CCCNC(=O)Cc1ccccc1` (centres undefined) the Ki was 21 µM. Work on `COc1ccc(C(C(=O)NCCCN2C(C)CCCC2C)c2ccc(OC)cc2)cc1` (centres undefined) yielded a Ki of 1 µM. `CC1CCCC(C)N1CCCNC(=O)Cc1cccc2ccccc12` (centres undefined) gave a Ki of 6.9 µM. `CC1CCCC(C)N1CCCNC(=O)C1c2ccccc2Oc2ccccc21` (centres undefined) showed a Ki of 0.41 µM. Molecule `Cc1cccc(C)c1NC(=O)CN1CCN(CCCC(c2ccc(F)cc2)c2ccc(F)cc2)CC1` [LIDOFLAZINE] has a Ki of 0.077 µM.
